Most compounds without a hit are left out; they make up all but 1.9% or so of the library.
MBD2 inh – blocks human MBD2 binding to methylated DNA; Q9UBB5; TR-FRET, MBD2 binding to methylated oligonucleotide; inhibition, % at 4.4 µM; hit rate 0.31% among 370,000; AID 686964; in the data active = inhibition above about 13%
Target sequence (Q9UBB5 whole entry, looked up): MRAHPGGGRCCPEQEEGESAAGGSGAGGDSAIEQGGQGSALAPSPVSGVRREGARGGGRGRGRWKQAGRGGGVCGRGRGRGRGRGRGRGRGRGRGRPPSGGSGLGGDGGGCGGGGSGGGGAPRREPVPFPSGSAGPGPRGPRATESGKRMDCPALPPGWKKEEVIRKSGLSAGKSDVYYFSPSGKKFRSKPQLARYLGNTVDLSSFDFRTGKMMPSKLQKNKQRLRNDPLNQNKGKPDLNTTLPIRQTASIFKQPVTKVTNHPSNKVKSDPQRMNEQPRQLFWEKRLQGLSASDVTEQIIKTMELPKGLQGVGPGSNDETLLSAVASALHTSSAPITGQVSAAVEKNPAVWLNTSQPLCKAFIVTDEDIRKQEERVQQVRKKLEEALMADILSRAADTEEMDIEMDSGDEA
DDE Tn6 FP inh – inhibitors of Tn6 peptide binding to human fibrin DD(E) | P02675 | Fibrin DD(E) TRITC-Tn6 fluorescence polarization displacement | inhibition, % at 8.3 µM | hit rate 0.21% among 370,000 | AID 720509;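 active = inhibition above a per-campaign cutoff: mean of compounds within control limits plus 3 SD, cut at about 15% in these data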;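 note: 0% = median of all compound wells on the plate and 100% = blocking peptide control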
TDP2 inh – TDP2 (human) inhibition, absorbance primary screen; recombinant TDP2, T5PNP hydrolysis, p-nitrophenol absorbance 415 nm; inhibition, % at 12.8 µM; hit rate 0.34% among 370,000; AID 720702;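 active = inhibition above the mean of all tested compounds plus 3 SD, set per campaign, cut at about 25% in these data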;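 note: 0% = DMSO with enzyme and 100% = buffer with substrate but no TDP2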
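Material: recombinant human TDP2; quantity: TDP2 enzyme at 120 nM final; medium: Tris-HCl pH 7.5 with MgCl2; compound: single concentration, 12.8 µM nominal, with 1% DMSO; incubation: 2 h enzyme incubation at 37 °C; signal: epi absorbance; measure: percent inhibition; benchmarks: high control without enzyme, low control DMSO plus TDP2; repeats: singlicate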
LEDGF integ inh – blocks HIV-1 LEDGF/p75-dependent DNA integration; inhibition, % at 3.7 µM; AID 743269; TR-FRET IN-LEDGF/p75 DNA integration, Eu/Cy5; hit rate 0.64% among 370,000;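 active = inhibition above the screen-wide mean plus 3 SD, cut at about 13% in these data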;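 note: signal is the Cy5 over europium emission ratio at 671 and 618 nm; 0% = plate median of compound wells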
Tn7 DDE FP – disrupts Tn7 cyclic peptide binding to fibrin D-Dimer-E complex; P02675; FP displacement of FITC-Tn7 peptide from fibrin DD(E); 0% = median of compound wells per plate; inhibition, % at 8.3 µM; hit rate 0.13% among 370,000; AID 720508;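 active = inhibition above the mean of compounds falling within the control limits plus 3 SD of them, cut at about 14% in these data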;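 note: 0% = plate median of compound wells and 100% = 10 µM Aha-Tn7 peptide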
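assay system = human clot-derived fibrin DD(E) complex | quantity = Fibrin-DD(E) at 2 µM final | timing = 10 min preincubation, 3 h with tracer, room temperature | signal = fluorescence polarization | measure = percent inhibition | benchmarks = high control wells with 10 µM unlabelled Aha-Tn7 peptide (full inhibition) | replicates = singlicate testing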
UHRF1 binding – UHRF1 methyl-DNA binding inhibition | inhibition, % at 4.4 µM | UHRF1 binding to methylated oligo, TR-FRET | hit rate 0.75% among 370,000 | AID 687016; in the data active = inhibition above about 21%;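 note: UHRF1 SRA domain binding a hemimethylated CpG hairpin DNA probe; 0% = median of test compound wells and 100% = reference inhibitor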
IN multimer up – HIV-1 integrase multimerization activation, counter-screen. activation, % at 7.7 µM. TR-FRET HIV-1 integrase multimerization, biochemical. shares compounds with LEDGF integ inh. hit rate 17% among 2,000; in the data active = activation above about 8.9%
TR-FRET interf – counter-screen for LEDGF/p75 integration inhibitors: TR-FRET optical interference. shares compounds with LEDGF integ inh. TR-FRET optical interference counterscreen, HIV-1 IN multimerization. inhibition, % at 7.7 µM. 2,000 tested, under 10 active;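 active = inhibition above the mean over all tested compounds plus 3 SD, which no compound reached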;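 note: 0% = integrase with antibodies and DMSO and 100% = antibodies without integrase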
IN-LEDGF confirm – LEDGF/p75-dependent HIV-1 integration inhibition, confirmation; shares compounds with LEDGF integ inh; inhibition, % at 3.7 µM; hit rate 36% among 2,000; TR-FRET LEDGF/p75-dependent HIV-1 integration, biochemical; in the data active = inhibition above about 14%
Starred values were filed as active, the others as inactive; . = no result given.

SMILES	MBD2 inh	DDE Tn6 FP inh	TDP2 inh	LEDGF integ inh	Tn7 DDE FP	UHRF1 binding	IN multimer up	TR-FRET interf	IN-LEDGF confirm
Cc1ccccc1OCC(O)Cn1c2ccccc2c2ccccc21 (centres undefined)	-3	6	-2	2	-4	0	.	.	.
C[C@H](CO)N1C[C@H](C)[C@@H](CN(C)S(=O)(=O)c2cccs2)Oc2c(NC(=O)NC3CCCCC3)cccc2C1=O	-6	-3	-18	18*	-1	0	0	-2	1
Cc1cc(C)n2nc(-c3cnn(C)c3C(F)(F)F)c(Cl)c2n1	4	1	8	-3	6	-3	.	.	.
COc1ccc(CNC(=O)c2cc(-c3ccccc3)c(N3CCOCC3)s2)cc1OC	-1	-6	1	3	-3	1	.	.	.
Cc1c(NS(=O)(=O)c2ccc([N+](=O)[O-])cc2)c(=O)n(-c2ccccc2)n1C	2	1	-12	-3	3	6	.	.	.
COc1ccccc1N1CCN(Cc2nc(N)nc(Nc3ccc(C)c(Cl)c3)n2)CC1	-5	-4	-11	13*	-9	-3	2	-9	5
COC(=O)c1ccc(N2NC(=O)/C(=C/c3cc(OC)c(O)c(OC)c3)C2=O)cc1	-4	-2	-17	3	-3	1	.	.	.
Cc1ccccc1NC(=O)OCCCN1C(=O)CCC12CCC(C)CC2 (centres undefined)	-4	-3	3	-2	-4	-3	.	.	.
COc1ccc2nc(NC(=S)N(C)C)sc2c1	-8	-4	-17	17*	4	-5	2	-12	16*
Cc1ccc(C)c(OCc2cc(C(=O)N3CCNC(=O)C3)no2)c1	1	2	18	27*	-1	3	-1	4	4
CCOC(=O)Nc1nc(C)c(C(=O)c2ccc(Cl)cc2)s1	-4	2	-4	-2	-2	-4	.	.	.
Cc1nc2ccccc2n2c(O)c(CC(=O)O)cc12	5	7	8	23*	1	16	7	-34	17*
Cc1ccc2nsnc2c1NC(=O)c1sc2ccccc2c1Cl	3	8	-1	25*	1	2	4	-13	1
O=C1OC(c2cccs2)=N/C1=C/c1ccc(-c2cccc(C(=O)O)c2)o1	8	8	5	29*	2	44*	9.5*	-48	15*
CCc1ccc(NC(=O)COC(=O)/C=C/c2ccco2)cc1	4	0	-2	27*	-8	25*	2	-9	0
COc1cc(C(=O)Nc2ccccc2NC(=O)c2cc(OC)c(OC)c(OC)c2)cc(OC)c1OC	0	10	-4	2	-6	-4	.	.	.
O=C(COC(=O)Cc1ccsc1)NCc1ccccc1	3	1	1	30*	4	1	2	-8	-1
O=C(CS(=O)CC(=O)Nc1ccccc1-c1ccccc1)Nc1ccc(F)cc1 (centres undefined)	4	-9	7	-1	9	1	.	.	.
COc1ccc(N2CCN(CCNS(=O)(=O)c3ccc(F)cc3)CC2)cc1	1	6	4	-4	7	1	.	.	.
COc1ccc(C(=O)N2N=C3CC(C)(C)OCC3C2c2ccccc2)cc1 (centres undefined)	-4	2	-10	66*	9	2	0	1	-7
COC(=O)N/N=C\c1c(C)[nH]n(-c2ccccc2)c1=O	-6	-4	12	-3	-2	-11	.	.	.
Cc1cccc(C(=O)NC(=S)Nc2ccc(N3CCOCC3)cc2)c1	-4	5	9	20*	1	2	5	-23	-7
C=CCn1cnc2c(NCc3ccccc3)ncnc21	2	1	0	89*	-7	-1	1	-4	0
CCCNC(=O)Nc1ccc2c(c1)C(=O)N(C)[C@H]1CC[C@@H](CC(=O)OC)O[C@H]1CO2	-1	5	-1	1	5	-1	.	.	.
O=C(Cn1cc(COC(=O)c2c3ccccc3cc3ccccc23)nn1)c1ccc(O)cc1	10	-8	-11	-6	-1	20	.	.	.
SMILES	MBD2 inh	DDE Tn6 FP inh	TDP2 inh	LEDGF integ inh	Tn7 DDE FP	UHRF1 binding	IN multimer up	TR-FRET interf	IN-LEDGF confirm
CC(=O)Oc1ccc(/C=C2/C(=O)N(c3ccccc3)N=C2C)cc1	24*	-14	71*	51*	-3	16	1	-4	-2
COCCN(Cc1ccc(C)cc1)C(=O)[C@H]1O[C@@H](n2cnc(C(N)=O)n2)[C@H](O)[C@@H]1O	-4	4	6	2	-3	4	.	.	.
Cn1cccc1/C=C1\CCC/C(=C\c2cccn2C)C1=O	-3	-4	3	19*	-5	0	1	-6	-4
NC(=O)C12NC(Cc3ccccc31)c1ccccc12 (centres undefined)	3	1	3	-2	-3	2	.	.	.
CC(=O)NC1=NC(=O)/C(=C/c2cc(C)n(-c3cccc(C(=O)O)c3)c2C)S1	9	4	14	31*	-9	45*	14*	-50	5
CCOC(=O)c1cnc(SCC(=O)NNC(=O)c2ccco2)nc1N	5	-8	-3	72*	0	0	1	-3	-5
COc1ccc(S(=O)(=O)N2CCOCC2)cc1C(=O)Nc1cc(C)on1	3	-10	1	86*	-11	1	1	-4	0
C=CCn1c(NC(=O)c2ccccc2)nc2ccccc21	4	1	10	15*	-3	72*	-4	19	14*
CC(=O)N1C[C@@H](CO)[C@@H]2C[C@H]1c1ccccc1N2C	2	-1	0	-1	0	4	.	.	.
CN(CCOC(=O)/C=C/c1ccco1)Cc1ccccc1	7	-4	0	23*	-6	26*	5	-26	38*
O=C(NCc1ccccc1)[C@H]1CCCN1C(=O)[C@H]1CCCN1C(=O)c1ccc(OC(F)(F)F)cc1	-4	8	8	1	8	2	.	.	.

High-throughput results deposited in PubChem by The Scripps Research Institute Molecular Screening Center.
